Data set [1] can be described thus: Metabolic stability by incubation with human liver microsomes. The data set is classed as ADME, Microsome. An outline of the steps:
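Human liver microsomes (4 mg protein/mL) incubated with compound at 23 µM, 37 ± 1 °C, in 50 mM potassium phosphate pH 7.4 with 3 mM MgCl2 and 1 mM EDTA. Sampled at 0, 90 and 180 min; half-life calculated from loss of parent compound.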
Background: Liver microsomes are a subcellular fraction often used to study metabolism.

Data set [2] can be described thus: Metabolic stability by incubation with human hepatocytes. The data set is classed as ADME, cell-based, Liver, Hepatocyte. An outline of the steps:
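Compounds at 23 µM incubated separately with pooled (n = 2) cryopreserved human hepatocytes (2 million cells/mL) in phenol-red-free Waymouth's medium with FBS 4.5%, insulin, glutamine 3.6 mM, pyruvate 4.5 mM, dexamethasone 0.9 µM; 1% methanol. Samples at 0, 180, 360 min quenched in acetonitrile, protein spun off. Half-life from parent disappearance.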

Data set [3] concerns the target Sodium-dependent noradrenaline transporter (Homo sapiens, UniProt P23975). In words: Inhibition of reuptake of Norepinephrine.
Data set [4] concerns Rattus norvegicus. As to the kind of experiment: Effect on latency in tail flick in rat after 1,2,4 and 8 hrs of administration of 50 mg/kg, ip. The data set is classed as functional, organism-based. Also noted: dose 50 mg/kg. An outline of the steps:
(§1)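 Rat tail-flick model; single intraperitoneal dose of 50 mg/kg, with 5 mg/kg ip morphine and saline as controls. Tail-flick latency (s) read at 1, 2, 4 and 8 h after dosing. n = 9–10 per group; significance vs control by Dunnett's test (p<0.05, p<0.01).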

The subject of data set [5] is Rattus norvegicus. As to the kind of experiment: Effect on latency in tail flick in rat after 1 and 2 hrs of administration of 50 mg/kg, ip. The data set is classed as functional, organism-based. Also noted: dose 50 mg/kg. The conditions noted are these: tested as the 2H-labelled form. An outline of the steps: as §1

Active and inactive are the calls of the source. The rule behind the calls is not given here. A value given as a limit tells only on which side of the number the result lay.

Chain of Sodium-dependent noradrenaline transporter (P23975 whole entry): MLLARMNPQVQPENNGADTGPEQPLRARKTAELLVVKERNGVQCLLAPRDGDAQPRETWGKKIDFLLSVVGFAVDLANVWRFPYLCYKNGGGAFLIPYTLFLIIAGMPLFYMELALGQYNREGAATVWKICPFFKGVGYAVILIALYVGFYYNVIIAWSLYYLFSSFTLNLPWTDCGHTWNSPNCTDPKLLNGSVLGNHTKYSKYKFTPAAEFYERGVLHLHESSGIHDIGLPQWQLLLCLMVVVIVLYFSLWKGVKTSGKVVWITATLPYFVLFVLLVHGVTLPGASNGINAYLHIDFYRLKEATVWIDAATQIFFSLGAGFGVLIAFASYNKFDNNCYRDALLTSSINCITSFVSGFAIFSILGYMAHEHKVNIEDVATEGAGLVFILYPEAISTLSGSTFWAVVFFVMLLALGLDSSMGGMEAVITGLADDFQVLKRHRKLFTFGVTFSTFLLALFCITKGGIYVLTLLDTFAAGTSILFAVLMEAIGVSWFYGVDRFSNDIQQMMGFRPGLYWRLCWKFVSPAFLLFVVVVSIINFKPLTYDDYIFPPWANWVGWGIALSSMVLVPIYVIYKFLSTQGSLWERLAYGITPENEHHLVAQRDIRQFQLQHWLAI

With `[2H]C([2H])([2H])N(C[C@H]1CCCC[C@]1(O)c1cccc(OC)c1)C([2H])([2H])[2H]`, the half-life – broadly, how long it takes for the measured level to halve – in data set [1] was 9.12 h; in data set [2], 14.2 h. For the same compound, the IC50 (as a rule, the concentration that inhibits the measured activity by half) in data set [3] was determined as 3.2 µM.

For the compound `[2H]C([2H])([2H])Oc1cccc([C@@]2(O)CCCC[C@@H]2CN(C([2H])([2H])[2H])C([2H])([2H])[2H])c1`, the half-life in data set [1] amounted to 120 h; in data set [2], 60.2 h. In data set [3], the midpoint of inhibition, the IC50, lay at 2 µM.

Regarding `[2H]C([2H])([2H])Oc1cccc([C@@]2(O)CCCC[C@@H]2CN(C)C)c1`, the figures for the half-life in data set [1] and in data set [2] were 12.4 h and 22.2 h, respectively. Moreover, the IC50 in data set [3] came out at 3.6 µM.

Take `CN(C)C[C@H]1CCCC[C@]1(O)c1cccc(O)c1` [O-DESMETHYL TRAMADOL]: the half-life in data set [1] came to 47 h; in data set [2], 26 h. Besides, the IC50 in data set [3] was > 10 µM.

`[2H]C([2H])([2H])N(C[C@H]1CCCC[C@]1(O)c1cccc(O)c1)C([2H])([2H])[2H]`: the half-life in data set [1] was determined as 12.4 h; in data set [2] it was 27.5 h. In data set [3], the IC50 is 6.7 µM.

In the case of `COc1cccc([C@@]2(O)CCCC[C@@H]2CN(C)C)c1` [TRAMADOL], the results for the half-life in data set [1] and in data set [2] were 12.3 h and 16.1 h, respectively. Besides, the result with Rattus norvegicus [4], in the data set with Rattus norvegicus [4] (tested as the 2H-labelled form) and in the data set on Rattus norvegicus [5] was Active. Also, the IC50 in data set [3] was 0.79 µM.
